S100A4 inh HTS: S100A4-myosin IIA interaction inhibition; P26447; inhibition, % at 10.7 µM; AID 652163; S100A4/TAMRA-MyoIIA peptide fluorescence polarization; 0.14% of 360,000 active;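 active = mean inhibition of at least 70% across replicates, with every replicate also reaching that level; inconclusive = mean inhibition reaches 70% but some replicates fall short; inactive = mean inhibition below 70%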
Target sequence (P26447 whole entry, looked up): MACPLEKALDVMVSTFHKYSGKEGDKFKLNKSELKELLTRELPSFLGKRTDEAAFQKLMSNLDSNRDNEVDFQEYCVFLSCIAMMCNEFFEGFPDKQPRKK
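Material: S100A4 monomer protein / Buffer or medium: 50 mM HEPES pH 7.2, 10 mM CaCl2, 100 mM KCl / Times: 5 min incubation before reading / Benchmarks: neutral control DMSO, positive control TFP / Reagent: labelled myosin peptide probe, 5 nM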
rRNA inh HTS: selective bacterial rRNA inhibition in E. coli. E. coli WT GFP vs humanized-ribosome RFP mutants, fluorescence, 24 h; stronger effect = lower value; DMSO median 0, no signal -100. GFP signal change (wild-type ribosome), % (no concentration beside the values). 1.6% of 350,000 active. AID 720706;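 active = significant combined selectivity score with lowered wild-type GFP, culture density cut under 30%, mutant RFP and density less affected; inactive = any of these conditions unmet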
PfHsp90 yeast 2: inhibits growth of yeast expressing Plasmodium falciparum Hsp90; S. cerevisiae expressing PfHsp90, BacTiter-Glo ATP, 48 h; yeast lacking PDR1 and PDR3 efflux regulators; inhibition, % at 9.4 µM; 0.32% of 310,000 active; AID 504621;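 active = every replicate shows inhibition above about 80%, whatever the replicate mean, limit read from the data; inconclusive = mean inhibition reaches the set limit but some replicate falls short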;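 note: 0% = DMSO neutral controls and 100% = 20 µM radicicol positive controls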
MLL AF4-AF9 inh: blocks AF4 peptide binding to human AF9; AlphaScreen, biotin-AF4 peptide binding to FLAG-AF9; inhibition, % at 10 µM; 0.47% of 350,000 active;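 active = every replicate reaching a set inhibition limit, whatever the replicate mean, cut at about 25% in these data; inconclusive = mean inhibition reaches that limit but some replicates miss it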;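 note: 0% = plate neutral control median and 100% = total signal loss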
Target sequence (P42568 whole entry, looked up): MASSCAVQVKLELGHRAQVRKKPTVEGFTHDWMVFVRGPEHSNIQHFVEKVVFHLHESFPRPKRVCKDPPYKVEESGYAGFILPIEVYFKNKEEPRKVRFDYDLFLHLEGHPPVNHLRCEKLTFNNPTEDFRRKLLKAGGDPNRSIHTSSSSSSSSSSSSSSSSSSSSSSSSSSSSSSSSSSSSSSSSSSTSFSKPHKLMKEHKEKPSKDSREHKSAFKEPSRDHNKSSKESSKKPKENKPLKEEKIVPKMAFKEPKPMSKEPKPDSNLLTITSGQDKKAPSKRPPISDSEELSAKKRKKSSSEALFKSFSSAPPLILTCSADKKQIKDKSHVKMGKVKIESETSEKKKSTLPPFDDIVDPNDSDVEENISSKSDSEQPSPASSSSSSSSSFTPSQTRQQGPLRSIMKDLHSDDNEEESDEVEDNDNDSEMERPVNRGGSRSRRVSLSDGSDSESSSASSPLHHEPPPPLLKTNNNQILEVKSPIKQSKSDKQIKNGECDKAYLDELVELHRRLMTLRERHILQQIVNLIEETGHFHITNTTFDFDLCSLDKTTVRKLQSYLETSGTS
Cneo AK release: causes C. neoformans cell lysis | adenylate kinase release luminescence, 4 h; normalised: neutral wells 0, clomiphene wells 100 | lysis activity, % at 15 µM | 0.2% of 360,000 active;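 active = mean lysis activity across replicates of at least 80%, whatever share of replicates individually reach that level; inactive = mean lysis activity below 80%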
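Material – Cryptococcus neoformans yeast cells · Quantity – 5 × 10^6 yeast cells/mL · Buffer or medium – YPD medium · Compound – single dose · Timing – 4 h static compound exposure, 37 °C, read 1 h post-reagent · Signal – adenylate kinase release luminescence · Read-out basis – lysis from increased AK signal · Benchmarks – Clomiphene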
DENV2 CPE: protects cells from dengue virus 2 cytopathic effect. CPE inhibition, % at 9.99 µM. DENV2-infected cells, cytopathic effect rescue, plate reader. 1.7% of 350,000 active. AID 651640; in the data active = CPE inhibition above about 20%, passing the limit was not always enough; inconclusive = no clear call, values can overlap the other calls; tested in BHK-21 cells;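 note: 0% = median of neutral control wells and 100% = median of positive control wells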
An asterisk follows results filed as active. In the library only some 3.2% were active in any assay of this set; here they are far more common.

Screening Cc1cc(N2CCN(C(=O)c3ccco3)CC2)n2ncc(-c3ccccc3)c2n1 returned PfHsp90 yeast 2 124* and Cneo AK release 2.
`COc1cc(CNc2ccc3[nH]c(=O)[nH]c3c2)cc(Br)c1OCc1ccc(F)cc1` gave S100A4 inh HTS 1, rRNA inh HTS 1, PfHsp90 yeast 2 -2, MLL AF4-AF9 inh -4, Cneo AK release -1 and DENV2 CPE 7.
Screening CC(C)CC#Cc1ccc([C@@H]2[C@H](CO)N3C(=O)CN(C(=O)c4ccccn4)C[C@@H]23)cc1 returned S100A4 inh HTS 107*, rRNA inh HTS -3, MLL AF4-AF9 inh 0 and DENV2 CPE 1.
Screening O=C(Nc1ccc(Cl)c(Cl)c1)N[C@H]1CC[C@@H](CCn2cc(C3CCCCC3)nn2)O[C@H]1CO returned S100A4 inh HTS 2, rRNA inh HTS -50, MLL AF4-AF9 inh 2, Cneo AK release -7 and DENV2 CPE inconclusive.
`CC(C)C#Cc1ccc2c(c1)O[C@H](CN(C)Cc1cncnc1)[C@H](C)CN([C@@H](C)CO)S2(=O)=O` gave S100A4 inh HTS -2, rRNA inh HTS -6, MLL AF4-AF9 inh 1, Cneo AK release 0 and DENV2 CPE 18.
Screening C[C@@H](O)C#Cc1cnc2c(c1)C(=O)N([C@@H](C)CO)C[C@H](C)[C@H](CN(C)C(=O)c1ccccc1)O2 returned S100A4 inh HTS 2, rRNA inh HTS 6, MLL AF4-AF9 inh -2, Cneo AK release 0 and DENV2 CPE -5.
For C[C@H](CO)N1C[C@H](C)[C@H](CN(C)C(=O)Nc2ccc3c(c2)OCO3)Oc2ccc(NC(=O)CCCCCC(=O)Nc3ccccc3N)cc2C1=O the results were S100A4 inh HTS 6, rRNA inh HTS -9, MLL AF4-AF9 inh 0 and DENV2 CPE 48*.
Cc1ccccc1CS(=O)(=O)c1nnc([C@H](Cc2ccccc2)NC(=O)OC(C)(C)C)o1 was read as S100A4 inh HTS 4, rRNA inh HTS 14, PfHsp90 yeast 2 109*, MLL AF4-AF9 inh 4, Cneo AK release -1 and DENV2 CPE 1.
For CCN(C[C@H]1[C@H](c2ccccc2)[C@H](CO)N1C(C)=O)C(=O)c1ccccn1 the results were S100A4 inh HTS 104*, rRNA inh HTS 2, MLL AF4-AF9 inh 0, Cneo AK release 3 and DENV2 CPE -12.
`Clc1nssc1=Nc1nncs1` gave S100A4 inh HTS 0, rRNA inh HTS 1, PfHsp90 yeast 2 5, MLL AF4-AF9 inh -12, Cneo AK release -2 and DENV2 CPE inconclusive.
O=C(Nc1ccc(Cl)cc1)N1C[C@H]2[C@@H](c3ccccc31)[C@H](CO)N2C(=O)C1CC1 was read as S100A4 inh HTS -2, rRNA inh HTS -22, MLL AF4-AF9 inh 2, Cneo AK release -4 and DENV2 CPE -4.
`Nc1c(C(=O)NCc2ccco2)c2nc3ccccc3nc2n1CCc1ccccc1` gave S100A4 inh HTS -7, rRNA inh HTS -28*, PfHsp90 yeast 2 18, MLL AF4-AF9 inh -6 and DENV2 CPE -5.
Screening C[C@H](CO)N1C[C@H](C)[C@H](CN(C)C(=O)Nc2ccc(C(F)(F)F)cc2)Oc2c(NC(=O)CCCCCC(=O)Nc3ccccc3N)cccc2C1=O returned S100A4 inh HTS 14, rRNA inh HTS -2, MLL AF4-AF9 inh -2 and DENV2 CPE 35*.
CC(C)CC#Cc1ccc2c(c1)O[C@@H](CN(C)Cc1ccc(F)cc1)[C@@H](C)CN([C@H](C)CO)S2(=O)=O was read as S100A4 inh HTS -10, rRNA inh HTS 2, MLL AF4-AF9 inh 1, Cneo AK release 14 and DENV2 CPE 45*.
`CCCNC(=O)N1C[C@@H](C)[C@@H](OC)CN(C)C(=O)c2cc(NC(C)=O)ccc2OC[C@@H]1C` gave S100A4 inh HTS 4, rRNA inh HTS 5, MLL AF4-AF9 inh -2, Cneo AK release -1 and DENV2 CPE -11.
For CCCC#Cc1ccc([C@@H]2[C@@H](CO)N3C(=O)CN(S(=O)(=O)Cc4ccccc4)C[C@@H]23)cc1 the results were S100A4 inh HTS 0, rRNA inh HTS -25, MLL AF4-AF9 inh 2 and DENV2 CPE inconclusive.
CC(=O)c1sc(NC(=O)c2c(F)cccc2F)nc1C was read as PfHsp90 yeast 2 3 and Cneo AK release 0.
`CCCNC(=O)Nc1ccc2c(c1)C(=O)N(C)C[C@@H](OC)[C@@H](C)CN(C(=O)c1ccccc1F)[C@H](C)CO2` gave rRNA inh HTS -2.
For O=C(C[C@H]1CC[C@H]2[C@@H](COC[C@@H](O)CN2C(=O)Nc2cc(Cl)cc(Cl)c2)O1)N1CCOCC1 the results were rRNA inh HTS -27* and Cneo AK release -3.
For CCN1/C(=C/c2ccc3cccc(C)c3[n+]2CC)Sc2ccccc21 the results were PfHsp90 yeast 2 -15 and Cneo AK release 1.
For CCCNC(=O)C[C@H]1CC[C@H]2[C@@H](COc3ccc(NC(=O)Cc4cccs4)cc3C(=O)N2C)O1 the results were rRNA inh HTS -2, Cneo AK release -3 and DENV2 CPE 2.
Screening O=C(Nc1ccc(C(F)(F)F)cc1)N[C@@H]1CC[C@H](CC(=O)N2CCCCC2)O[C@@H]1CO returned S100A4 inh HTS -1, rRNA inh HTS -6, MLL AF4-AF9 inh -3, Cneo AK release -1 and DENV2 CPE -6.
`CCCOc1ccc(C(=O)Nc2ccc(S(=O)(=O)N3CCN(C)CC3)cc2)cc1` gave S100A4 inh HTS 0, rRNA inh HTS 0, PfHsp90 yeast 2 -10, MLL AF4-AF9 inh -3, Cneo AK release 6 and DENV2 CPE 9.
`CC=Cc1ccc2n(c1=O)C[C@H]1[C@H](CO)[C@@H](C(=O)NCCC)N(C(=O)C3CCOCC3)[C@@H]21` (mixture of isomers) gave rRNA inh HTS 3, MLL AF4-AF9 inh 0 and Cneo AK release -1.
CCCN1C[C@H](C)[C@@H](OC)CN(C)C(=O)c2cc(NC(=O)c3cnccn3)ccc2OC[C@@H]1C was read as S100A4 inh HTS 5, rRNA inh HTS 1, MLL AF4-AF9 inh -1, Cneo AK release 49 and DENV2 CPE 6.
For Cc1ccc(-c2ccc(/C=C3/NC(=O)NC3=O)o2)cc1[N+](=O)[O-] the results were S100A4 inh HTS -18, rRNA inh HTS 33, PfHsp90 yeast 2 0, MLL AF4-AF9 inh -2, Cneo AK release 4 and DENV2 CPE 0.
For C[C@H](CO)N1C[C@H](C)[C@@H](CN(C)C(=O)Nc2ccc3c(c2)OCO3)Oc2ccc(NC(=O)Nc3ccc(F)cc3)cc2CC1=O the results were S100A4 inh HTS 7, rRNA inh HTS -2, MLL AF4-AF9 inh 2, Cneo AK release 0 and DENV2 CPE 23*.

Screening results deposited in PubChem by Broad Institute.
